Measured values: ChEMBL document CHEMBL1275544, “Effect of therapeutic chemical agents in vitro and on experimental meningoencephalitis due to Naegleria fowleri” (Antimicrob Agents Chemother, 2008)
In brackets after ≈: the same amount, converted by molar mass. Activity calls are given as the source filed them. The rule behind the calls is not given here.

Tests used:
Naegleria fowleri [1] = test: Antiparasitic activity against Naegleria fowleri ATCC 30215 trophozoites at >1.56 ug/ml on day 4 by LDH release assay; format: functional
Procedure, shortened: (§1)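 Supernatant sampled on days 2, 4, 6, mixed with CytoTox96 reagent for 30 min at room temperature, stopped, A490 read. Cytotoxicity % = (sample − spontaneous)/(maximum − spontaneous) ×100. Means ± SE of three experiments in triplicate.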

Mus musculus [2] = test: Blood urea nitrogen level in BALB/c mouse serum at 5 mg/kg, ip; format: ADME, organism-based; design: dose 5 mg/kg, route intraperitoneal; conditions: in vivo
Procedure, shortened: (§2)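 Renal toxicity check: BALB/c mice given drug i.p. at 5, 10, 20 or 50 mg/kg (saline vehicle), or saline as negative control. Blood collected once daily for 3 days. Serum blood urea nitrogen measured on a clinical chemical analyzer.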

Mus musculus [3] = test: Blood urea nitrogen level in BALB/c mouse serum at 20 mg/kg, ip; format: ADME, organism-based; design: dose 20 mg/kg, route intraperitoneal; conditions: in vivo; procedure, shortened: as §2
Naegleria fowleri [4] = test: Antiparasitic activity against Naegleria fowleri ATCC 30215 trophozoites infected in BALB/c mouse assessed as mean time to death at 10 mg/kg, ip administered on days 3, 7 and 11 postinfection; format: functional, ATCC30215; conditions: route intraperitoneal
Procedure, shortened: (§3)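 Female BALB/c mice, 7 weeks old, were infected intranasally under secobarbital anaesthesia with 10^4 trophozoites grown 3 days in Nelson's medium at 37°C. Drug was dissolved in saline and given as 100 µl intraperitoneally, starting day 3; controls received saline; 20 mice per group. Deaths were recorded daily for 1 month and mean time to death computed per group. Cause of death was confirmed by brain-tissue culture.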

Naegleria fowleri [5] = test: Antiparasitic activity against Naegleria fowleri ATCC 30215 trophozoites infected in BALB/c mouse assessed as mouse survival at 10 mg/kg, ip administered on days 3, 7 and 11 postinfection; format: functional, ATCC30215; conditions: route intraperitoneal; procedure, shortened: as §3
Mus musculus [6] = test: Blood urea nitrogen level in BALB/c mouse serum at 10 mg/kg, ip; format: ADME, organism-based; design: dose 10 mg/kg, route intraperitoneal; conditions: in vivo; procedure, shortened: as §2
Naegleria fowleri [7] = test: Antiparasitic activity against Naegleria fowleri ATCC 30215 trophozoites after 4 days; format: functional; conditions: ATCC 30215, 96 h, read-out: MIC100
Naegleria fowleri [8] = test: Antiparasitic activity against Naegleria fowleri ATCC 30215 trophozoites assessed as inhibition of amoeba proliferation at 0.39 ug/ml on day 2; format: functional; conditions: ATCC 30215, 48 h
Procedure, shortened: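 Viable amoebae counted by hemacytometer with trypan blue on day 2, with light-microscope morphology. Triplicate wells, at least three repeats.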

Naegleria fowleri [9] = test: Antiparasitic activity against Naegleria fowleri ATCC 30215 trophozoites after 2 days; format: functional; conditions: ATCC 30215, 48 h, read-out: MIC100
Naegleria fowleri [10] = test: Antiparasitic activity against Naegleria fowleri ATCC 30215 trophozoites after 6 days; format: functional; conditions: ATCC 30215, 144 h, read-out: MIC100
Naegleria fowleri [11] = test: Antiparasitic activity against Naegleria fowleri ATCC 30215 trophozoites at 25 ug/ml on day 6 by LDH release assay; format: functional; procedure, shortened: as §1
Mus musculus [12] = test: Blood urea nitrogen level in BALB/c mouse serum at 50 mg/kg, ip; format: ADME, organism-based; design: dose 50 mg/kg, route intraperitoneal; conditions: in vivo; procedure, shortened: as §2
Naegleria fowleri [13] = test: Antiparasitic activity against Naegleria fowleri ATCC 30215 trophozoites infected in BALB/c mouse assessed as mouse survival at 20 mg/kg, ip administered on days 3, 7 and 11 postinfection; format: functional, ATCC30215; conditions: route intraperitoneal; procedure, shortened: as §3
Mus musculus [14] = test: Renal toxicity in BALB/c mouse assessed as necrosis in kidney cortex at 20 mg/kg, ip by histopathological analysis; format: organism-based; design: dose 20 mg/kg, route intraperitoneal; conditions: in vivo
Naegleria fowleri [15] = test: Antiparasitic activity against Naegleria fowleri ATCC 30215 trophozoites infected in BALB/c mouse assessed as mouse survival at 20 mg/kg, ip administered on days 3 and 7 postinfection; format: functional, ATCC30215; conditions: route intraperitoneal; procedure, shortened: as §3
Naegleria fowleri [16] = test: Antiparasitic activity against Naegleria fowleri ATCC 30215 trophozoites at 100 ug/ml on day 4 by LDH release assay; format: functional; procedure, shortened: as §1
[17] = Hepatotoxicity in BALB/c mouse hepatocytes assessed as change in cell morphology at 20 mg/kg, ip by histopathological analysis; format: toxicity, organism-based, Hepatocyte; design: dose 20 mg/kg, route intraperitoneal
Procedure, shortened: (§4)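 Toxicity histology: BALB/c mice dosed i.p. at 20 mg/kg in saline. Liver and kidney fixed in 10% neutral buffered formalin, paraffin-embedded, H&E-stained, and complete cross-sections examined by light microscopy (×100, ×400) for hepatocyte and renal cortical tubule size and shape.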

Naegleria fowleri [18] = test: Antiparasitic activity against Naegleria fowleri ATCC 30215 trophozoites infected in BALB/c mouse assessed as mean time to death at 20 mg/kg, ip administered on days 3, 7 and 11 postinfection; format: functional, ATCC30215; conditions: route intraperitoneal; procedure, shortened: as §3
Naegleria fowleri [19] = test: Antiparasitic activity against Naegleria fowleri ATCC 30215 trophozoites infected in BALB/c mouse brain by histopathology analysis; format: functional, organism-based; conditions: ATCC30215
Procedure, shortened: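 Female BALB/c mice, 7 weeks old, infected intranasally under secobarbital with 10^4 trophozoites grown 3 days in Nelson's medium at 37°C. Drugs given i.p. in saline on days 3, 7, 11. Brains of dead mice or mice surviving 1 month fixed in 10% neutral buffered formalin, paraffin-embedded, H&E-stained and examined by light microscopy. 20 mice/group.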

Mus musculus [20] = test: Renal toxicity in BALB/c mouse assessed as change in renal cortical tubule morphology at 20 mg/kg, ip by histopathological analysis; format: organism-based; design: dose 20 mg/kg, route intraperitoneal; conditions: in vivo; procedure, shortened: as §4
Mus musculus [21] = test: Renal toxicity in BALB/c mouse assessed as degeneration of renal tubules at 20 mg/kg, ip by histopathological analysis; format: organism-based; design: dose 20 mg/kg, route intraperitoneal; conditions: in vivo
Naegleria fowleri [22] = test: Antiparasitic activity against Naegleria fowleri ATCC 30215 trophozoites at 50 ug/ml on day 2 by LDH release assay; format: functional; procedure, shortened: as §1
Naegleria fowleri [23] = test: Antiparasitic activity against Naegleria fowleri ATCC 30215 trophozoites at 25 ug/ml on day 2 by LDH release assay; format: functional; procedure, shortened: as §1
Naegleria fowleri [24] = test: Antiparasitic activity against Naegleria fowleri ATCC 30215 trophozoites at 12.5 ug/ml on day 2 by LDH release assay; format: functional; procedure, shortened: as §1
Naegleria fowleri [25] = test: Antiparasitic activity against Naegleria fowleri ATCC 30215 trophozoites at 3.125 ug/ml on day 2 by LDH release assay; format: functional; procedure, shortened: as §1
Naegleria fowleri [26] = test: Antiparasitic activity against Naegleria fowleri ATCC 30215 trophozoites at 50 ug/ml on day 6 by LDH release assay; format: functional; procedure, shortened: as §1
Naegleria fowleri [27] = test: Antiparasitic activity against Naegleria fowleri ATCC 30215 trophozoites at 100 ug/ml on day 2 by LDH release assay; format: functional; procedure, shortened: as §1
Naegleria fowleri [28] = test: Antiparasitic activity against Naegleria fowleri ATCC 30215 trophozoites at 6.25 ug/ml on day 2 by LDH release assay; format: functional; procedure, shortened: as §1
Naegleria fowleri [29] = test: Antiparasitic activity against Naegleria fowleri ATCC 30215 trophozoites at 1.56 ug/ml on day 2 by LDH release assay; format: functional; procedure, shortened: as §1

Row | SMILES | Activity (Mus musculus [3]) | Activity (Mus musculus [6]) | MIC (Naegleria fowleri [7]) | MIC (Naegleria fowleri [9]) | MIC (Naegleria fowleri [10]) | Activity (Naegleria fowleri [11]) | Activity (Mus musculus [12]) | Activity (Naegleria fowleri [13]) | Activity (Naegleria fowleri [15]) | also measured
1 | C[C@@H]1[C@H](O)[C@@H](C)/C=C/C=C/C=C/C=C/C=C/C=C/C=C/[C@H](O[C@@H]2O[C@H](C)[C@@H](O)[C@H](N)[C@@H]2O)C[C@@H]2O[C@](O)(C[C@@H](O)C[C@@H](O)[C@H](O)CC[C@@H](O)C[C@@H](O)CC(=O)O[C@H]1C)C[C@H](O)[C@H]2C(=O)O [AMPHOTERICIN B] | 44.1 mg/dL | 38.6 mg/dL | 0.78 µg/mL (≈ 0.844 µM) | 0.78 µg/mL (≈ 0.844 µM) | 0.78 µg/mL (≈ 0.844 µM) | 99.5% | – | – | – | Activity (Naegleria fowleri [1]): >50%; Activity (Mus musculus [2]): 27.4 mg/dL; Time (Naegleria fowleri [4]): 17.3 days; Activity (Naegleria fowleri [5]): 40%; inhibition at 0.39 µg/mL (Naegleria fowleri [8]): 100%
2 | CN(C)CCCN1c2ccccc2Sc2ccc(Cl)cc21 [CHLORPROMAZINE] | 38.4 mg/dL | 36.3 mg/dL | 12.5 µg/mL (≈ 39.2 µM) | 12.5 µg/mL (≈ 39.2 µM) | 12.5 µg/mL (≈ 39.2 µM) | 64.4% | 57.5 mg/dL | 75% | 35% | Activity (Mus musculus [14]): Non-toxic; Activity (Naegleria fowleri [16]): 69.1%; Activity [17]: Non-toxic; Time (Naegleria fowleri [18]): 17.2 days; Activity (Naegleria fowleri [19]): Active; Activity (Mus musculus [20]): Non-toxic; Activity (Mus musculus [21]): Non-toxic
3 | CCCCCCCCCCCCCCCCOP(=O)([O-])OCC[N+](C)(C)C [MILTEFOSINE] | 34.6 mg/dL | 29.6 mg/dL | 25 µg/mL (≈ 61.3 µM) | 25 µg/mL (≈ 61.3 µM) | 25 µg/mL (≈ 61.3 µM) | – | 82.4 mg/dL | 55% | 20% | Activity (Naegleria fowleri [22]): <30%; Activity (Naegleria fowleri [23]): <30%; Activity (Naegleria fowleri [24]): <30%; Activity (Naegleria fowleri [25]): <30%; Activity (Naegleria fowleri [26]): 79.3%; Activity (Naegleria fowleri [27]): <30%; Activity (Naegleria fowleri [28]): <30%; Activity (Naegleria fowleri [29]): <30%
